One assay relates to BXPC-3. Put plainly: Antiproliferative activity against human BXPC-3 cells expressing wild type KRAS assessed as reduction in cell growth incubated for 72 hrs by CyQuant proliferation assay. The class given is functional, cell-based. Conditions: BXPC-3, 72 h. The procedure, abridged:
(§1)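 Cells seeded in 96-well plates; after 24 h fresh growth medium with 0.1% DMSO vehicle or drug added (highest dose 30 µM for cancer lines), grown 72 h at 37 °C, 5% CO2. Live cell number measured by CyQUANT fluorescence. IC50 from three independent experiments. MEFs were isogenic lines carrying oncogenic BRAF or KRAS.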

Another assay deals with HEC-1B cell line. Put plainly: Antiproliferative activity against human HEC-1B cells expressing mutant KRAS assessed as reduction in cell growth incubated for 72 hrs by CyQuant proliferation assay. The assay is classed as functional, cell-based. The procedure, abridged:
as §1

The subject of another assay is SK-CO-1. The assay is described as follows: Antiproliferative activity against human SK-CO-1 cells expressing mutant KRAS assessed as reduction in cell growth incubated for 72 hrs by CyQuant proliferation assay. The class given is functional, cell-based. Conditions: SK-CO-1, 72 h. The procedure, abridged: as §1
A further assay relates to NCI-H23. Put plainly: Antiproliferative activity against human NCI-H23 cells expressing mutant KRAS assessed as reduction in cell growth incubated for 72 hrs by CyQuant proliferation assay. Conditions: NCI-H23, 72 h. The assay is classed as functional, cell-based. Summed up: as §1
Assay [1] is described as follows: Antiproliferative activity against human MPANC96 cells expressing KRAS mutant assessed as reduction in cell growth incubated for 72 hrs by CyQuant proliferation assay. The class given is functional, cell-based. To be noted: MPANC96, 72 h. The procedure, abridged: as §1
Another assay has as its system Ishikawa. Put plainly: Antiproliferative activity against human Ishikawa cells expressing wild type KRAS assessed as reduction in cell growth incubated for 72 hrs by CyQuant proliferation assay. The assay is classed as functional, cell-based. The procedure, abridged:
as §1

For a further assay, the system named is NCI-H1975. The assay is described as follows: Antiproliferative activity against human NCI-H1975 cells expressing wild type KRAS assessed as reduction in cell growth incubated for 72 hrs by CyQuant proliferation assay. Conditions: NCI-H1975, 72 h. The assay is classed as functional, cell-based. The procedure, abridged: as §1
Assay [2] is described as follows: Antiproliferative activity against human MOH cells expressing KRAS mutant assessed as reduction in cell growth incubated for 72 hrs by CyQuant proliferation assay. The class given is functional, cell-based. The procedure, abridged:
as §1

A further assay has as its system MIA PaCa-2. The assay is described as follows: Antiproliferative activity against human MIA PaCa-2 cells expressing KRAS mutant assessed as reduction in cell growth incubated for 72 hrs by CyQuant proliferation assay. The assay is classed as functional, cell-based. Conditions: MIA PaCa-2, 72 h. Summed up:
as §1

Assay [3] relates to MDCK. Put plainly: Inhibition of ASM in dog MDCK cells co-expressing recombinant full length mGFP-tagged KRAS G12V mutant and mCherry-CAAX assessed as reduction in plasma membrane localization of KRAS mutant incubated for 48 hrs by confocal microscopic analysis relative to control. Conditions: Canis lupus familiaris. The class given is cell membranes. The procedure, abridged: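 MDCK cells stably co-expressing mGFP-KRAS G12V or mGFP-LactC2 with mCherry-CAAX (HRAS 179–189 C181S/C184S) grown on coverslips in DMEM/10% FBS. Treated 48 h with 0.1% DMSO or graded drug, fixed in 4% paraformaldehyde, then quantitative confocal imaging. Mislocalization scored as the Manders fraction of mCherry-CAAX co-localizing with the GFP probe. IC50 and Emax from three independent experiments.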

Another assay relates to NCI-H522. Put plainly: Antiproliferative activity against human NCI-H522 cells expressing wild type KRAS assessed as reduction in cell growth incubated for 72 hrs by CyQuant proliferation assay. The class given is functional, cell-based. To be noted: NCI-H522, 72 h. The procedure, abridged:
as §1

The test system of another assay is NCI-H1299. The assay is described as follows: Antiproliferative activity against human NCI-H1299 cells expressing wild type KRAS assessed as reduction in cell growth incubated for 72 hrs by CyQuant proliferation assay. The class given is functional, cell-based. To be noted: NCI-H1299, 72 h. Summed up:
as §1

Another assay deals with HEC-1-A. Put plainly: Antiproliferative activity against human HEC-1-A cells expressing mutant KRAS assessed as reduction in cell growth incubated for 72 hrs by CyQuant proliferation assay. The class given is functional, cell-based. Summed up: as §1
Assay [4] concerns MDCK. The assay is described as follows: Cytotoxicity against dog MDCK cells at 30 uM. The class given is functional, cell-based. Conditions: Canis lupus familiaris.
A further assay deals with Caco-2. Put plainly: Antiproliferative activity against human Caco-2 cells expressing wild type KRAS assessed as reduction in cell growth incubated for 72 hrs by CyQuant proliferation assay. To be noted: Caco-2, 72 h. The class given is functional, cell-based. The procedure, abridged: as §1

pIC50: −log10 of the molar value. Activity calls are given as the source filed them. The rule behind the calls is not given here.

From ChEMBL document CHEMBL4814013, “Scaffold repurposing of fendiline: Identification of potent KRAS plasma membrane localization inhibitors” (Eur J Med Chem, 2021) come the findings set out here.

Regarding `COc1ccc([C@@H](C)N(CC=C(c2ccccc2)c2ccccc2)CC=C(c2ccccc2)c2ccccc2)cc1`, the negative-log IC50 (pIC50) (in the assay with BXPC-3; in the assay on HEC-1B cell line; with SK-CO-1; in the assay with NCI-H23; in assay [1]; with Ishikawa) was < 4.52 each time. Besides, the negative logarithm of the IC50 (pIC50) (in the assay on NCI-H1975; in assay [2]; in the assay with MIA PaCa-2; with NCI-H522; in the assay with NCI-H1299; with HEC-1-A) was < 4.52 throughout. Besides, the pIC50 (in general, the IC50 on a negative log10 scale, so that one unit is a factor of ten) with Caco-2 was < 4.52. The Emax in the assay with MDCK [3] came to 0.74. In the assay on MDCK [4], the outcome was inactive.
